According to ChEMBL document CHEMBL1158972, “New cytotoxic beta-carboline alkaloids from the marine bryozoan, Cribricellina cribraria” (J Nat Prod, 1991):
≈ marks a conversion by molar mass, not a printed value. Calls of active or inactive are those of the source. No cut-off for these calls is given here.

Key:
P388 = experiment: Cytotoxicity against mouse P388 cells; format: functional, cell-based
Procedure, shortened: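 P-388 leukemia line (ATCC CCL 46). The value is the sample concentration, in ng/ml, that reduces cell growth by 50%.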

Human alphaherpesvirus 1 [1] = experiment: Antiviral activity against Herpes simplex virus (type 1 / strain F) ATCC VR 733 in african green monkey BSC1 cells assessed as excess radius from disk edge at 20 ug/disk; format: functional, organism-based; conditions: BSC-1
Procedure, shortened: (§1)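 Disc assay of herpes simplex type I (strain F, ATCC VR 733) on a BSC cell line (ATCC CCL 26). The antiviral zone is scored as excess radius from the disc edge: 2+ = 2-4 mm, 3+ = 4-6 mm, ww = zone over the whole well.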

[2] = Cytotoxicity against african green monkey BSC1 cells at 20 ug/disk; format: cell-based; conditions: chlorocebus aethiops, bsc-1
Procedure, shortened: (§2)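 Cytotoxic zone around the disc on a BSC monolayer (ATCC CCL 26), scored as excess radius beyond the disc edge: 2+ = 2-4 mm, 3+ = 4-6 mm, ww = zone over the whole well.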

Escherichia coli = experiment: Antimicrobial activity against Escherichia coli assessed per disk; format: functional
Bacillus subtilis = experiment: Antimicrobial activity against Bacillus subtilis assessed per disk; format: functional
Pseudomonas aeruginosa = experiment: Antimicrobial activity against Pseudomonas aeruginosa assessed per disk; format: functional
Candida albicans = experiment: Antimicrobial activity against Candida albicans assessed per disk; format: functional
[3] = test system: Trichophyton mentagrophytes; experiment: Antimicrobial activity against Trichophyton mentagrophytes assessed per disk; format: functional
Amorphotheca resinae [4] = experiment: Antimicrobial activity against Cladosporium resinae assessed per disk; format: functional
[5] = test system: Trichophyton mentagrophytes; experiment: Antimicrobial activity against Trichophyton mentagrophytes at 100 units; format: functional, organism-based
Amorphotheca resinae [6] = experiment: Antimicrobial activity against Cladosporium resinae at 100 units; format: functional, organism-based
Human alphaherpesvirus 1 [7] = experiment: Antiviral activity against Herpes simplex virus (type 1 / strain F) ATCC VR 733 in african green monkey BSC1 cells assessed as excess radius from disk edge at 0.5 ug/disk; format: functional, BSC-1; conditions: Human alphaherpesvirus 1, Strain F ATCC VR 733; read-out: IZ; procedure, shortened: as §1
Human alphaherpesvirus 1 [8] = experiment: Antiviral activity against Herpes simplex virus (type 1 / strain F) ATCC VR 733 in african green monkey BSC1 cells assessed as excess radius from disk edge at 0.4 ug/disk; format: functional, organism-based; conditions: BSC-1; procedure, shortened: as §1
[9] = Cytotoxicity against african green monkey BSC1 cells at 2 ug/disk; format: cell-based; conditions: chlorocebus aethiops, bsc-1; procedure, shortened: as §2
[10] = Cytotoxicity against african green monkey BSC1 cells at 0.5 ug/disk; format: cell-based; conditions: chlorocebus aethiops, bsc-1; procedure, shortened: as §2
[11] = Cytotoxicity against african green monkey BSC1 cells at 0.4 ug/disk; format: cell-based; conditions: chlorocebus aethiops, bsc-1; procedure, shortened: as §2
Poliovirus 1 [12] = experiment: Antiviral activity against Polio virus 1 Pfizer vaccine in african green monkey BSC1 cells assessed as excess radius from disk edge at 20 ug/disk; format: functional, organism-based; conditions: BSC-1
Procedure, shortened: (§3)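 Disc assay on BSC cell monolayers (ATCC CCL 26) infected with the Pfizer vaccine strain of poliovirus, with the virus grown on BSC cells. Scored by the radius of the antiviral/cytotoxic zone beyond the disc edge: 2+ = 2-4 mm, 3+ = 4-6 mm, ww = zone over the whole well.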

Human alphaherpesvirus 1 [13] = experiment: Antiviral activity against Herpes simplex virus (type 1 / strain F) ATCC VR 733 in african green monkey BSC1 cells assessed as excess radius from disk edge at 2 ug/disk; format: functional, BSC-1; conditions: Human alphaherpesvirus 1, Strain F ATCC VR 733; read-out: IZ; procedure, shortened: as §1
Poliovirus 1 [14] = experiment: Antiviral activity against Polio virus 1 Pfizer vaccine in african green monkey BSC1 cells assessed as excess radius from disk edge at 0.5 ug/disk; format: functional, BSC-1; conditions: Enterovirus C; read-out: IZ; procedure, shortened: as §3
Poliovirus 1 [15] = experiment: Antiviral activity against Polio virus 1 Pfizer vaccine in african green monkey BSC1 cells assessed as excess radius from disk edge at 0.4 ug/disk; format: functional, organism-based; conditions: BSC-1; procedure, shortened: as §3
Human alphaherpesvirus 1 [16] = experiment: Antiviral activity against Herpes simplex virus (type 1 / strain F) ATCC VR 733 in african green monkey BSC1 cells assessed as excess radius from disk edge at 40 ug/disk; format: functional, BSC-1; conditions: Human alphaherpesvirus 1, Strain F ATCC VR 733; read-out: IZ; procedure, shortened: as §1
Human alphaherpesvirus 1 [17] = experiment: Antiviral activity against Herpes simplex virus (type 1 / strain F) ATCC VR 733 in african green monkey BSC1 cells assessed as excess radius from disk edge at 10 ug/disk; format: functional, organism-based; conditions: BSC-1; procedure, shortened: as §1
[18] = Cytotoxicity against african green monkey BSC1 cells at 40 ug/disk; format: cell-based; conditions: chlorocebus aethiops, bsc-1; procedure, shortened: as §2
[19] = Cytotoxicity against african green monkey BSC1 cells at 10 ug/disk; format: cell-based; conditions: chlorocebus aethiops, bsc-1; procedure, shortened: as §2
Human alphaherpesvirus 1 [20] = experiment: Antiviral activity against Herpes simplex virus (type 1 / strain F) ATCC VR 733 in african green monkey BSC1 cells assessed as excess radius from disk edge at 5 ug/disk; format: functional, BSC-1; conditions: Human alphaherpesvirus 1, Strain F ATCC VR 733; read-out: IZ; procedure, shortened: as §1
Human alphaherpesvirus 1 [21] = experiment: Antiviral activity against Herpes simplex virus (type 1 / strain F) ATCC VR 733 in african green monkey BSC1 cells assessed as excess radius from disk edge at 1 ug/disk; format: functional, organism-based; conditions: BSC-1; procedure, shortened: as §1
[22] = Cytotoxicity against african green monkey BSC1 cells at 5 ug/disk; format: cell-based; conditions: chlorocebus aethiops, bsc-1; procedure, shortened: as §2
[23] = Cytotoxicity against african green monkey BSC1 cells at 1 ug/disk; format: cell-based; conditions: chlorocebus aethiops, bsc-1; procedure, shortened: as §2

Row | Molecule | IC50 (P388) [µg/mL] | inhibition zone (IZ) (Human alphaherpesvirus 1 [1]) | inhibition zone (IZ) [2] | MIC (Escherichia coli) [µg] | MIC (Bacillus subtilis) [µg] | MIC (Pseudomonas aeruginosa) [µg] | MIC (Candida albicans) [µg] | MIC [3] [µg] | MIC (Amorphotheca resinae [4]) [µg] | inhibition zone (IZ) (Poliovirus 1 [12]) | other results
1 | CCCc1nccc2c1[nH]c1ccccc12 | 25 (≈ 119 µM) | inactive | Not Active | >120 | >120 | >60 | >120 | 15 | >120 |  | 
2 | NYSTATIN |  |  |  |  |  |  |  |  |  |  | inhibition zone (IZ) [5]: 4 mm; inhibition zone (IZ) (Amorphotheca resinae [6]): 12 mm
3 | C=Cc1nccc2c1[nH]c1ccccc12 | 0.1 (≈ 0.515 µM) |  |  | 30 | 1.9 | >60 | 1.9 | 0.1 | 0.9 |  | zone of inhibition at 0.5 µg/disc (Human alphaherpesvirus 1 [7]): 1 mm; inhibition zone (IZ) (Human alphaherpesvirus 1 [8]): inactive; inhibition zone (IZ) [9]: Active; inhibition zone (IZ) [10]: 2 mm; inhibition zone (IZ) [11]: Not Active
4 | COC(=O)C1Cc2c([nH]c3ccccc23)C(C)N1 (stereo unspecified) | 120 (≈ 491 µM) | inactive | Not Active | >60 | >60 | >60 | 7.5 | >60 | >60 | inactive | 
5 | C=Cc1nccc2c1[nH]c1c(OC)cccc12 | 0.1 (≈ 0.446 µM) |  |  | >60 | 7.5 | >60 | 7.5 | 0.45 | 15 |  | zone of inhibition at 0.5 µg/disc (Human alphaherpesvirus 1 [7]): 1 mm; inhibition zone (IZ) (Human alphaherpesvirus 1 [8]): inactive; zone of inhibition at 2 µg/disc (Human alphaherpesvirus 1 [13]): 1 mm; inhibition zone (IZ) [9]: 2 mm; inhibition zone (IZ) [10]: 1 mm; inhibition zone (IZ) [11]: Not Active
6 | C=Cc1nccc2c1[nH]c1c(O)cccc12 |  |  |  | >60 | 7.5 | >60 | 15 | 0.45 | 3.7 |  | zone of inhibition at 0.5 µg/disc (Human alphaherpesvirus 1 [7]): 1 mm; inhibition zone (IZ) (Human alphaherpesvirus 1 [8]): inactive; zone of inhibition at 0.5 µg/disc (Poliovirus 1 [14]): 1 mm; inhibition zone (IZ) (Poliovirus 1 [15]): inactive; inhibition zone (IZ) [9]: Active; inhibition zone (IZ) [10]: 2 mm; inhibition zone (IZ) [11]: Not Active
7 | CCc1nccc2c1[nH]c1c(O)cccc12 | > 12.5 | inactive | Not Active | 30 | 30 | >60 | 30 | 30 | >60 | inactive | 
8 | c1ccc2c(c1)[nH]c1cnccc12 [NORHARMANE] | 25 (≈ 149 µM) | inactive | Not Active | 3.7 | 7.5 | >60 | 1.9 | 0.9 | 15 | inactive | 
9 | CCCCCCc1nccc2c1[nH]c1ccccc12 | 9 (≈ 35.7 µM) |  |  | >60 | >60 | >60 | >60 | 1.9 | 7.5 |  | zone of inhibition at 40 µg/disc (Human alphaherpesvirus 1 [16]): 1 mm; inhibition zone (IZ) (Human alphaherpesvirus 1 [17]): inactive; inhibition zone (IZ) [18]: 1 mm; inhibition zone (IZ) [19]: 1 mm
10 | CCc1nccc2c1[nH]c1c(OC)cccc12 | > 12.5 | inactive | Not Active | >60 | >60 | >60 | 7.5 | 7.5 | >60 | inactive | 
11 | CCc1ncc(S(C)(=O)=O)c2c1[nH]c1ccccc12 | > 12.5 | inactive | Not Active | >60 | 30 | >60 | >60 | 30 | >60 |  | 
12 | CCc1nccc2c1[nH]c1ccccc12 | 25 (≈ 127 µM) | inactive | Not Active | >120 | 7.5 | >60 | 1.9 | 1.9 | 30 | inactive | 
13 | C=Cc1nccc2c1[nH]c1c(OC(C)=O)cccc12 | 0.65 (≈ 2.58 µM) |  |  | >60 | 7.5 | >60 | 15 | 0.9 | >60 |  | zone of inhibition at 5 µg/disc (Human alphaherpesvirus 1 [20]): 1 mm; inhibition zone (IZ) (Human alphaherpesvirus 1 [21]): inactive; inhibition zone (IZ) [9]: Active; Activity [2]: Active; inhibition zone (IZ) [22]: 2 mm; inhibition zone (IZ) [23]: Not Active
14 | CC1NC(C(=O)O)Cc2c1[nH]c1ccccc21 (stereo unspecified) | > 125 | inactive | Not Active | >60 | >60 | >60 | >60 | >60 | >60 | inactive | 
15 | Cc1nccc2c1[nH]c1ccccc12 [HARMAN] | 25 (≈ 137 µM) | inactive | Not Active | 60 | 7.5 | >60 | 1.9 | 3.7 | 15 | inactive | 
16 | CC(C)c1nccc2c1[nH]c1ccccc12 | 13 (≈ 61.8 µM) | inactive | Not Active | >120 | 7.5 | >60 | 1.9 | 0.45 | 15 |  | 
